Measurements reported in ChEMBL document CHEMBL5705899 (Biochem J, 2014).
The source made the active and inactive calls. The rule behind the calls is not given here.

What was measured:
[1] = molecular target: Phosphorylase b kinase gamma catalytic chain, skeletal muscle/heart isoform (Homo sapiens) (UniProt Q16816); assay: Inhibition of human PHKG1 at 1 uM using 3xChocktide-PKC as substrate in presence of 33P-ATP by ProQinase assay
[2] = molecular target: Cyclin-dependent kinase 5/CDK5 activator 1 (Homo sapiens) (UniProt Q00535+Q15078); assay: Inhibition of human CDK5/p25NCK at 1 uM using RBER-CHKtide as substrate in presence of 33P-ATP by ProQinase assay; type: protein-complex assay
[3] = molecular target: SRSF protein kinase 3 (Homo sapiens) (UniProt Q9UPE1); assay: Inhibition of human STK23 at 1 uM using RBER-CHKtide as substrate in presence of 33P-ATP by ProQinase assay
[4] = molecular target: Mitogen-activated protein kinase kinase kinase kinase 2 (Homo sapiens) (UniProt Q12851); assay: Inhibition of human MAP4K2 at 1 uM using 3xChocktide-PKC as substrate in presence of 33P-ATP by ProQinase assay
[5] = molecular target: Serine/threonine-protein kinase Nek1 (Homo sapiens) (UniProt Q96PY6); assay: Inhibition of human NEK1 at 1 uM using RBER-CHKtide as substrate in presence of 33P-ATP by ProQinase assay
[6] = molecular target: Mitogen-activated protein kinase 9 (Homo sapiens) (UniProt P45984); assay: Inhibition of human JNK2 at 1 uM using ATF2 as substrate in presence of 33P-ATP by ProQinase assay
[7] = molecular target: Ephrin type-B receptor 2 (Homo sapiens) (UniProt P29323); assay: Inhibition of recombinant human N-terminal His6-tagged EPHB2 (560 to 987 residues) expressed in baculovirus infected Sf21 cells assessed as remaining activity at 1 uM using Poly (Glu,Tyr) as substrate incubated for 30 mins in presence of [gamma-33P]ATP by filter binding method relative to control
[8] = molecular target: Serine/threonine-protein kinase PLK1 (Homo sapiens) (UniProt P53350); assay: Inhibition of recombinant human N-terminal His6-tagged PLK1 (1 to 603 residues) expressed in baculovirus infected Sf21 cells assessed as remaining activity at 1 uM using ISDELMDATFADQEAKKK as substrate incubated for 30 mins in presence of [gamma-33P]ATP by filter binding method relative to control
Serine/threonine-protein kinase PLK1 (Homo sapiens), sequence (P53350 whole entry, the tested form may be a part): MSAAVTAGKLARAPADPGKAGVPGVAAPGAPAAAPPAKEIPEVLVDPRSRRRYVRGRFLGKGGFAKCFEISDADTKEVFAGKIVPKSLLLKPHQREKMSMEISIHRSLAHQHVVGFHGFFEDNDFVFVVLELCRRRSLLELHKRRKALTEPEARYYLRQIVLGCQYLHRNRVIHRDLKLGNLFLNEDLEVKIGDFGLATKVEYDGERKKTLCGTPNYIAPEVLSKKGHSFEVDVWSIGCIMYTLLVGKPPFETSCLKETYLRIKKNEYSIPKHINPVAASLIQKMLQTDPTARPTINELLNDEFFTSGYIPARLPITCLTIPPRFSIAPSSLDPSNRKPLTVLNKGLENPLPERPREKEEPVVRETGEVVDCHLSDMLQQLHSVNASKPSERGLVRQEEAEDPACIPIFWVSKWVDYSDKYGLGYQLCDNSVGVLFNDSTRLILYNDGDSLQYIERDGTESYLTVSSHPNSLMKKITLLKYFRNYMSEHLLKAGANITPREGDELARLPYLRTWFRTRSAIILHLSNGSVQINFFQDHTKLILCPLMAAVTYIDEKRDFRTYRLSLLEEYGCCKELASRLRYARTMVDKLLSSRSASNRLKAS

[9] = molecular target: Cyclin-dependent kinase 2/cyclin E1 (Homo sapiens) (UniProt P24864+P24941); assay: Inhibition of human CDK2/CycE1 at 1 uM using RBER-CHKtide as substrate in presence of 33P-ATP by ProQinase assay; type: protein-complex assay
[10] = molecular target: Dual specificity mitogen-activated protein kinase kinase 2 (Homo sapiens) (UniProt P36507); assay: Inhibition of human MEK2 at 1 uM using RBER-IRStide as substrate in presence of 33P-ATP by ProQinase assay
Dual specificity mitogen-activated protein kinase kinase 2 (Homo sapiens), sequence (P36507 whole entry): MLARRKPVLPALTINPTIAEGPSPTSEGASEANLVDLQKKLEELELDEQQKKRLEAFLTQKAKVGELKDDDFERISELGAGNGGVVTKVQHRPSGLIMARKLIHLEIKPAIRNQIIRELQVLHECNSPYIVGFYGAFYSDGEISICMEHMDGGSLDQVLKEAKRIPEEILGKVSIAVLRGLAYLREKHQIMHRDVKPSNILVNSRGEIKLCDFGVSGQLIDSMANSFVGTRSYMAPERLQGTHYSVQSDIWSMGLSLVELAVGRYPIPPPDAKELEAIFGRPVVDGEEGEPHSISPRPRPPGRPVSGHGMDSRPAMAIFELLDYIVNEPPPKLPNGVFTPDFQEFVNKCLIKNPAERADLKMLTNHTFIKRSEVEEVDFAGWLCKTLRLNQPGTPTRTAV

[11] = molecular target: MAP kinase-activated protein kinase 3 (Homo sapiens) (UniProt Q16644); assay: Inhibition of human MAPKAPK3 at 1 uM using bio-4xCHKT as substrate in presence of 33P-ATP by ProQinase assay
MAP kinase-activated protein kinase 3 (Homo sapiens), sequence (Q16644 whole entry, looked up, the tested form may be a part): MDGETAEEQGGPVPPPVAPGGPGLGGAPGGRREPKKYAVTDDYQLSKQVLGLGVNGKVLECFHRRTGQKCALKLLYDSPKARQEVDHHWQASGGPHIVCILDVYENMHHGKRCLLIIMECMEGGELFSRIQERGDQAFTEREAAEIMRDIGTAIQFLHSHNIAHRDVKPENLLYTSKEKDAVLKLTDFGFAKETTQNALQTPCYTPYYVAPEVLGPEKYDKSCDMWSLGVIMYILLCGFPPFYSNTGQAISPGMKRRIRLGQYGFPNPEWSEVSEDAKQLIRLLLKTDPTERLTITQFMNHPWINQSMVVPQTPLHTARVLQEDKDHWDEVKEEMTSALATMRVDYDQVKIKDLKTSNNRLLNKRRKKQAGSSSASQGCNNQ

[12] = molecular target: Serine/threonine-protein kinase pim-3 (Homo sapiens) (UniProt Q86V86); assay: Inhibition of recombinant human N-terminal His6-tagged PIM3 (2 to 326 residues) expressed in baculovirus infected Sf21 cells assessed as remaining activity at 1 uM using RSRHSSYPAGT as substrate incubated for 30 mins in presence of [gamma-33P]ATP by filter binding method relative to control
[13] = molecular target: Ephrin type-A receptor 2 (Homo sapiens) (UniProt P29317); assay: Inhibition of human EPHA2 at 1 uM using polyEy as substrate in presence of 33P-ATP by ProQinase assay
Ephrin type-A receptor 2 (Homo sapiens), sequence (P29317 whole entry): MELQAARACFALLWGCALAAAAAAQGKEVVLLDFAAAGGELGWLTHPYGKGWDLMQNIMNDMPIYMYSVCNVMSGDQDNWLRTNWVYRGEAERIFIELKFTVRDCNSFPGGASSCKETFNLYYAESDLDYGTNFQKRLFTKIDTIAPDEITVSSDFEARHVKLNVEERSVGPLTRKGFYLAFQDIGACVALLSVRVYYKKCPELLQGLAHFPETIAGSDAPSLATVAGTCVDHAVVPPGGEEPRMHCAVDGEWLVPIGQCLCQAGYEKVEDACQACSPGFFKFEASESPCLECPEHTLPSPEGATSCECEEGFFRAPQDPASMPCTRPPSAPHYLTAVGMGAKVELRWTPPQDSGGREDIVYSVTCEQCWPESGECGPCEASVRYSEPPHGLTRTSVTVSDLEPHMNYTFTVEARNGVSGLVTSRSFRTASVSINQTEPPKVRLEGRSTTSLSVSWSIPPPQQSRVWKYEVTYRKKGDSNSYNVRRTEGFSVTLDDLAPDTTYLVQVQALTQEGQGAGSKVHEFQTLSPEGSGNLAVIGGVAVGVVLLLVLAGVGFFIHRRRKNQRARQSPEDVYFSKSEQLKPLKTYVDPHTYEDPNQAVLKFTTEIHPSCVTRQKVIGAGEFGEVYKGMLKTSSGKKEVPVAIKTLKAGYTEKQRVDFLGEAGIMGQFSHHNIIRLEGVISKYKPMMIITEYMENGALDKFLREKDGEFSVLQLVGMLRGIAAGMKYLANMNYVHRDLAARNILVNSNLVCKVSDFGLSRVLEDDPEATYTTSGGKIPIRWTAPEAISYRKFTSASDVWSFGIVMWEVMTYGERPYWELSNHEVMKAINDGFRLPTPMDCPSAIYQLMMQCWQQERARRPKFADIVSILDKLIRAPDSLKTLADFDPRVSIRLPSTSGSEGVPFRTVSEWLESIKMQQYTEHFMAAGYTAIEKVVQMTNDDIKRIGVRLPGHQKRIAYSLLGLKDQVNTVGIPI

[14] = molecular target: Tyrosine-protein kinase ABL1 (Homo sapiens) (UniProt P00519); assay: Inhibition of human ABL1 at 1 uM using poly(Ala,Glu,Lys,Tyr) as substrate in presence of 33P-ATP by ProQinase assay
[15] = molecular target: Serine/threonine-protein kinase DCLK2 (Homo sapiens) (UniProt Q8N568); assay: Inhibition of human DCAMKL2 at 1 uM using RBER-CHKtide as substrate in presence of 33P-ATP by ProQinase assay
[16] = molecular target: Calcium/calmodulin-dependent protein kinase type II subunit alpha (Homo sapiens) (UniProt Q9UQM7); assay: Inhibition of human CAMK2A at 1 uM using RBER-CHKtide as substrate in presence of 33P-ATP by ProQinase assay
[17] = molecular target: Choline/ethanolamine kinase (Homo sapiens) (UniProt Q9Y259); assay: Inhibition of recombinant human N-terminal GST-tagged CHKbeta (1 to 395 residues) expressed in Escherichia coli at 1 uM using choline chloride as substrate incubated for 40 mins by ADP-Glo assay
[18] = molecular target: Phosphorylase b kinase gamma catalytic chain, liver/testis isoform (Homo sapiens) (UniProt P15735); assay: Inhibition of human PHKG2 at 1 uM using RBER-CHKtide as substrate in presence of 33P-ATP by ProQinase assay
[19] = molecular target: Mitogen-activated protein kinase 8 (Homo sapiens) (UniProt P45983); assay: Inhibition of human JNK1 at 1 uM using ATF2 as substrate in presence of 33P-ATP by ProQinase assay
[20] = molecular target: Ribosomal protein S6 kinase alpha-2 (Homo sapiens) (UniProt Q15349); assay: Inhibition of human RPS6KA2 at 1 uM using bio-4xCHKT as substrate in presence of 33P-ATP by ProQinase assay
Ribosomal protein S6 kinase alpha-2 (Homo sapiens), sequence (Q15349 whole entry): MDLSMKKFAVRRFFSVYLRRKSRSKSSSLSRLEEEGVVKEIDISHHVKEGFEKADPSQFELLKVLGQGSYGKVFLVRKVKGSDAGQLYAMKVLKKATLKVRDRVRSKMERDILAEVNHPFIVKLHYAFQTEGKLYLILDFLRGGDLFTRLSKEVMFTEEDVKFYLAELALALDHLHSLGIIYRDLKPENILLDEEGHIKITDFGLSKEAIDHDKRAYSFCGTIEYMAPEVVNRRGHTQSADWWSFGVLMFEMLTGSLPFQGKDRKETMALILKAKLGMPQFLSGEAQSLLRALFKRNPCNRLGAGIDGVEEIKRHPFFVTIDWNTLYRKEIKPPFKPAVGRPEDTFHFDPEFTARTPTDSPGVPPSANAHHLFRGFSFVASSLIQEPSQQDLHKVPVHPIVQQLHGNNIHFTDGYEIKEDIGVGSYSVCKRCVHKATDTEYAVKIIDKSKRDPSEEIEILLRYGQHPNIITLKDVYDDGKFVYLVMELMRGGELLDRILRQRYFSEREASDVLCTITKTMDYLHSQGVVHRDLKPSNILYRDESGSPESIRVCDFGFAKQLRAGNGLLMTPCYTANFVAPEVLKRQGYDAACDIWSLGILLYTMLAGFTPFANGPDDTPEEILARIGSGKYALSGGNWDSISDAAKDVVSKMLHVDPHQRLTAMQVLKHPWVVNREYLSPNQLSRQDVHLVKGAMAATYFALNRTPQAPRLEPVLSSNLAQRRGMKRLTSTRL

[21] = molecular target: Serine/threonine-protein kinase D3 (Homo sapiens) (UniProt O94806); assay: Inhibition of human PKCnu at 1 uM using bio-4xCHKT as substrate in presence of 33P-ATP by ProQinase assay
[22] = molecular target: Insulin receptor (Homo sapiens) (UniProt P06213); assay: Inhibition of recombinant human N-terminal His6-tagged IR (1001 to 1382 residues) expressed in baculovirus infected Sf21 cells assessed as remaining activity at 1 uM using KKSRGDYMTMQIG as substrate incubated for 30 mins in presence of [gamma-33P]ATP by filter binding method relative to control
Insulin receptor (Homo sapiens), sequence (P06213 28-758 limits assumed): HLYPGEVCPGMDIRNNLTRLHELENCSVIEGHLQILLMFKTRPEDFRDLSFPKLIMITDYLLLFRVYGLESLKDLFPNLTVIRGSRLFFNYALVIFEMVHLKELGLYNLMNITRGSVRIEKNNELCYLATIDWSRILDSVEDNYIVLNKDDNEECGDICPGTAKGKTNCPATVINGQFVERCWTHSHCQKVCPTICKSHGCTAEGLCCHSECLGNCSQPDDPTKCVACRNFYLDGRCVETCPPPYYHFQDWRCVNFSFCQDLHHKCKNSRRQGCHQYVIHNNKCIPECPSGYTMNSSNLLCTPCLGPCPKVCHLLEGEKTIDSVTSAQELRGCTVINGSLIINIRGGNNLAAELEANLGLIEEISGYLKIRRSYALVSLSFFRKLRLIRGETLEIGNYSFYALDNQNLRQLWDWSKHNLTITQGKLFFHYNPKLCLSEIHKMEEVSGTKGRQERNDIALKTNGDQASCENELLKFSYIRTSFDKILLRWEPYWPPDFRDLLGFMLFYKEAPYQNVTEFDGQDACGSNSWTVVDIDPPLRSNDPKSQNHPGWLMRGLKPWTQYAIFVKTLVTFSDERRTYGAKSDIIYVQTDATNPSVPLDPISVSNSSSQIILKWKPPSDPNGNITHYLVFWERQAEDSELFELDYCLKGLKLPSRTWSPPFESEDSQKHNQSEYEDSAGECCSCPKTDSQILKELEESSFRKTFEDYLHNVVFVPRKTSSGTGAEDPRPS
Insulin receptor (Homo sapiens), sequence (P06213 763-1382 limits assumed): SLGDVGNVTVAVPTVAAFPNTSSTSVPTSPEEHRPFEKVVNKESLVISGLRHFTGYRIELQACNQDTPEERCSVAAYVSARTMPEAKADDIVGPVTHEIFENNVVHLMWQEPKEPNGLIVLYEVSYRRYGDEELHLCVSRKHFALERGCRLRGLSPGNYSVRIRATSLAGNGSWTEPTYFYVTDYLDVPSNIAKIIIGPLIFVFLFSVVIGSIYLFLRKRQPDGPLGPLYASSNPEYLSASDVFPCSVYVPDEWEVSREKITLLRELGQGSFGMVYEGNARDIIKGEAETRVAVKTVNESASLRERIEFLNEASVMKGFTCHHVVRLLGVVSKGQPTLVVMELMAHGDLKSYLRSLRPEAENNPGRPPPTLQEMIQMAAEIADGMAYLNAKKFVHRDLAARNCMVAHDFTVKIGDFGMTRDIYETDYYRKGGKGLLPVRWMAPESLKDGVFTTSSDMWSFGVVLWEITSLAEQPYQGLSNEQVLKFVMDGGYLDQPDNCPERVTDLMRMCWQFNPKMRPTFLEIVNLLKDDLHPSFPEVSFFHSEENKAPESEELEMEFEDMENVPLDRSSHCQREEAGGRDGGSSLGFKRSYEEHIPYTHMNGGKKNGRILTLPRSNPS

[23] = molecular target: CDK9/Cyclin K (Homo sapiens) (UniProt P50750+O75909); assay: Inhibition of human CDK9/CycK at 1 uM using RBER-CHKtide as substrate in presence of 33P-ATP by ProQinase assay; type: protein-complex assay
[24] = molecular target: Tyrosine-protein kinase JAK2 (Homo sapiens) (UniProt O60674); assay: Inhibition of JAK2 (unknown origin) assessed as remaining activity at 1 uM relative to control
Outline: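 Dundee panel of 140 protein kinases, tested at a single 1 μM concentration. Each assay was run in triplicate. Remaining activity is expressed relative to a control reaction without inhibitor, as mean ± S.D. Conditions for each kinase were those of the screening centre.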

[25] = molecular target: Casein kinase I isoform alpha (Homo sapiens) (UniProt P48729); assay: Inhibition of human CK1alpha1 at 1 uM using casein as substrate in presence of 33P-ATP by ProQinase assay
Casein kinase I isoform alpha (Homo sapiens), sequence (P48729 2-337 limits assumed): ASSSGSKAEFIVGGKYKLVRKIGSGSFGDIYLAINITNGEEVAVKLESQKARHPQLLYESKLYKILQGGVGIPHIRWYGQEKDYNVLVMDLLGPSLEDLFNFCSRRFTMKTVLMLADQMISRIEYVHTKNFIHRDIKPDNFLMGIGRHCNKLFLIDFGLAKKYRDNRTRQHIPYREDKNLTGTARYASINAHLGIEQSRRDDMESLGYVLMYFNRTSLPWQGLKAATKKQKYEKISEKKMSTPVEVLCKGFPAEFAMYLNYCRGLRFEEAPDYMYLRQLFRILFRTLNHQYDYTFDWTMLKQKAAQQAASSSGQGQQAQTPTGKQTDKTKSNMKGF

Which inhibition [1] does the source give for `CC(C)(O)CNc1ncc(-c2ccnc(Nc3ccnc(Cl)c3)n2)c(CC2CC2)n1` here?
Its inhibition is “inactive”.

And the inhibition [2]?
Its inhibition is “inactive”.

What about the inhibition [3] of the same compound?
The inhibition was “inactive”.

What about the inhibition [4] of the same compound?
The inhibition was “inactive”.

What about the inhibition [5] of the same compound?
The inhibition was “inactive”.

And the inhibition [6]?
Its inhibition is “inactive”.

What about the Activity [7] of the same compound?
The Activity was 109%.

And the Activity [8]?
Its Activity is 114%.

And the inhibition [9]?
Its inhibition is “inactive”.

And the inhibition [10]?
The inhibition was “inactive”.

And the inhibition [11]?
Its inhibition is “inactive”.

What about the Activity [12] of the same compound?
The Activity was 114%.

What about the inhibition [13] of the same compound?
The inhibition was “inactive”.

And the inhibition [14]?
Its inhibition is “inactive”.

What about the inhibition [15] of the same compound?
Its inhibition is “inactive”.

And the inhibition [16]?
Its inhibition is “inactive”.

What about the inhibition [17] of the same compound?
The inhibition was “inactive”.

And the inhibition [18]?
Its inhibition is “inactive”.

What about the inhibition [19] of the same compound?
The inhibition was “inactive”.

And the inhibition [20]?
The inhibition was “inactive”.

What about the inhibition [21] of the same compound?
The inhibition was “inactive”.

What about the Activity [22] of the same compound?
Its Activity is 109%.

And the inhibition [23]?
The inhibition was “inactive”.

What about the Activity [24] of the same compound?
Its Activity is 93%.

What about the inhibition [25] of the same compound?
The inhibition was “inactive”.
